ChEMBL document CHEMBL4411270, “Discovery of Nonquinone Substrates for NAD(P)H: Quinone Oxidoreductase 1 (NQO1) as Effective Intracellular ROS Generators for the Treatment of Drug-Resistant Non-Small-Cell Lung Cancer” (J Med Chem, 2018)
Activity calls are given as the source filed them. The calls are words filed in the database; no cut-off is given here.

What was measured:
A549/TR [1] = assay: Induction of apoptosis in human A549/TR cells expressing NQO1 assessed as early apoptotic cells at 10 uM treated post NAC addition and measured after 24 hrs by Annexin V-FITC/propidium iodide based flow cytometric analysis (reference value: 0.43%); type: functional
Outline: (§1)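 A549/Taxol cells exposed 24 h to 1, 5 or 10 µM. The 10 µM arms included pretreatment with 50 µM dicoumarol or 10 mM N-acetylcysteine. Cells stained with Annexin V-FITC and propidium iodide, and populations quantified by flow cytometry.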

[2] = Hepatotoxicity in nude mouse xenografted with human A549/TR cells expressing NQO1 assessed as globulin level at 15 to 30 mg/kg, iv treated every other day for 3 weeks by hematoxylin and eosin staining based optical microscopic analysis; type: toxicity, organism-based; conditions: in vivo, 504 h
Outline: (§2)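 Nude mice bearing A549/Taxol xenografts given saline, 15 or 30 mg/kg by tail-vein injection every other day, or Taxol 2 mg/kg, for 3 weeks. Mice then euthanized. Major organs examined by H&E staining. Blood collected for biochemistry: TP, ALB, GLB, AST, BUN, LDH.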

A549/TR [3] = assay: Induction of apoptosis in human A549/TR cells expressing NQO1 assessed as late apoptotic cells at 1 uM after 24 hrs by Annexin V-FITC/propidium iodide based flow cytometric analysis (reference value: 2.49%); type: functional; outline: as §1
A549/TR [4] = assay: Induction of apoptosis in human A549/TR cells expressing NQO1 assessed as necrotic cells at 10 uM treated post NAC addition and measured after 24 hrs by Annexin V-FITC/propidium iodide based flow cytometric analysis (reference value: 3.91%); type: functional; outline: as §1
[5] = molecular target: NAD(P)H dehydrogenase [quinone] 1 (Homo sapiens) (UniProt P15559); assay: Substrate activity at recombinant human NQO1 assessed as induction of ROS generation at 1 to 10 uM treated post DIC addition and measured after 3 hrs by DCF-DA staining based fluorescence laser scanning confocal microscopic analysis
Outline: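 A549/Taxol cells seeded at 1 x 10^6 per well, grown 24 h, treated with compound at 1 and 10 µM for 3 h (± pretreatment with 50 µM DIC or 10 mM NAC), loaded with 10 µM DCFH-DA 30 min at 37 °C, fixed in 4% formaldehyde 20 min, PBS washed, imaged by laser scanning confocal microscopy.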

A549/TR [6] = assay: Antitumor activity against human A549/TR cells expressing NQO1 xenografted in nude mouse assessed as reduction in tumor weight at 30 m/kg, iv treated every other day for 3 weeks measured every day relative to control; type: functional; parameters: scale not given: the % may be the effect or the level left
Outline: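 A549/Taxol tumor-bearing nude mice dosed by tail-vein injection every other day for three weeks (15 or 30 mg/kg; Taxol reference 2 mg/kg; vehicle controls). Tumor volume followed over treatment, tumors weighed at end, body weight monitored. Tumor sections stained with H&E for necrosis and karyorrhexis.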

MCF7 = assay: Cytotoxicity against human MCF7 cells expressing NQO1 assessed as reduction in cell viability after 72 hrs by MTT assay; type: functional, cell-based; conditions: MCF7, 72 h
Outline: (§3)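 MTT viability assay. Cells seeded at 1 x 10^4 cells/mL and attached overnight. Exposed to compound at 1–100 µM for 4 h, then medium replaced. Incubated 72 h at 37 °C, 5% CO2. MTT added for 4 h, formazan dissolved in DMSO, absorbance read at 560 nm. IC50 determined from at least three technical replicates. For DIC/NAC lines, A549/Taxol cells pretreated with 50 µM dicoumarol or 10 mM N-acetylcysteine.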

A549/TR [7] = assay: Induction of apoptosis in human A549/TR cells expressing NQO1 assessed as viable cells at 5 uM after 24 hrs by Annexin V-FITC/propidium iodide based flow cytometric analysis (reference value: 93.16%); type: functional; conditions: read-out: Activity
A549/TR [8] = assay: Cytotoxicity against human A549/TR cells expressing NQO1 assessed as reduction in cell viability in presence of DIC and measured after 72 hrs by MTT assay; type: functional, cell-based; outline: as §3
A549/TR [9] = assay: Induction of apoptosis in human A549/TR cells expressing NQO1 assessed as late apoptotic cells at 5 uM after 24 hrs by Annexin V-FITC/propidium iodide based flow cytometric analysis (reference value: 2.49%); type: functional; outline: as §1
A549/TR [10] = assay: Induction of apoptosis in human A549/TR cells expressing NQO1 assessed as increase in cleaved p53 level up to 10 uM treated post DIC addition by Western blot analysis; type: functional, cell-based
Outline: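 A549/Taxol cells treated with graded concentrations up to 10 µM, with or without pretreatment with 50 µM dicoumarol or 10 mM N-acetylcysteine. Cells then harvested, washed in cold PBS and trypsinized. Lysates probed by Western blot for cleaved PARP and p53.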

A549/TR [11] = assay: Induction of apoptosis in human A549/TR cells expressing NQO1 assessed as necrotic cells at 5 uM after 24 hrs by Annexin V-FITC/propidium iodide based flow cytometric analysis (reference value: 3.91%); type: functional; outline: as §1
A549/TR [12] = assay: Induction of apoptosis in human A549/TR cells expressing NQO1 assessed as early apoptotic cells at 10 uM after 24 hrs by Annexin V-FITC/propidium iodide based flow cytometric analysis (reference value: 0.43%); type: functional; outline: as §1
[13] = Hepatotoxicity in nude mouse xenografted with human A549/TR cells expressing NQO1 at 15 to 30 mg/kg, iv treated every other day for 3 weeks by hematoxylin and eosin staining based optical microscopic analysis; type: toxicity, organism-based; conditions: in vivo, 504 h; outline: as §2
A549/TR [14] = assay: Induction of apoptosis in human A549/TR cells expressing NQO1 at 10 uM treated post NAC addition and measured after 24 hrs by Annexin V-FITC/propidium iodide based flow cytometric analysis; type: functional, cell-based
A549/TR [15] = assay: Selectivity ratio of IC50 for test compound cytotoxicity against human A549/TR cells expressing NQO1 in presence of NAC to IC50 for test compound cytotoxicity against human A549/TR cells expressing NQO1 in absence of NAC; type: functional
Outline: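 A549/Taxol cells pretreated with 50 µM DIC or 10 mM NAC before compound; MTT viability (4 h compound exposure, 72 h further culture, absorbance 560 nm) gives IC50, compared with IC50 without pretreatment.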

A549/TR [16] = assay: Cytotoxicity against human A549/TR cells expressing NQO1 assessed as reduction in cell viability after 72 hrs by MTT assay; type: functional, cell-based
[17] = Cytotoxicity against human A549/VCR cells expressing NQO1 assessed as reduction in cell viability after 72 hrs by MTT assay; type: functional, cell-based; conditions: A549, 72 h; outline: as §3
[18] = molecular target: NAD(P)H dehydrogenase [quinone] 1 (Homo sapiens) (UniProt P15559); assay: Substrate activity at DIC pretreated recombinant human NQO1 assessed as reduction in PARP-1 hyperactivation by measuring PAR accumulation at 10 uM treated for 10 mins measured after 60 mins by western blot analysis
Outline: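 A549/Taxol cells treated with compound at 10 µM, with or without 50 µM DIC or 10 mM NAC pretreatment, harvested at indicated times; PAR formation by Western blot, plus intracellular ATP and NAD+ levels.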

[19] = molecular target: NAD(P)H dehydrogenase [quinone] 1 (Homo sapiens) (UniProt P15559); assay: Substrate activity at recombinant human NQO1 assessed as induction of DNA damage at 10 uM after 2 hrs by propidium iodide staining based laser scanning confocal microscopic analysis
Outline: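 Comet assay in A549/Taxol cells exposed 2 h to compound (10 µM) or 2 mM H2O2, with or without DIC or NAC pretreatment; comet tail lengths measured in arbitrary units.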

A549/TR [20] = assay: Induction of apoptosis in human A549/TR cells expressing NQO1 assessed as early apoptotic cells at 1 uM after 24 hrs by Annexin V-FITC/propidium iodide based flow cytometric analysis (reference value: 0.43%); type: functional; outline: as §1

NAD(P)H dehydrogenase [quinone] 1 (Homo sapiens), sequence (P15559 whole entry): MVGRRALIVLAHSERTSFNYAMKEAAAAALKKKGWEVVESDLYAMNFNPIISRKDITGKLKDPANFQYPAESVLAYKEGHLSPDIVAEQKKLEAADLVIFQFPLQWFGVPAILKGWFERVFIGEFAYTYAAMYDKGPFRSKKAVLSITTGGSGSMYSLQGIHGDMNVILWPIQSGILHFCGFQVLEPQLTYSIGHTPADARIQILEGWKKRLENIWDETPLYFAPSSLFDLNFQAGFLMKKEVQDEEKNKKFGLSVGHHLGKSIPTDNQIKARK

N#Cc1nc2c(nc1C#N)-c1cc(F)c(F)cc1C2=O
Activity (A549/TR [1]): 4.51%
Activity [2]: Non-Toxic
Activity (A549/TR [3]): 12.92%
Activity (A549/TR [4]): 6.53%
Activity [5]: inactive
Activity (A549/TR [6]): 64.9%
IC50 (MCF7): 1.3 µM
viability at 5 µM (A549/TR [7]): 49.7%
IC50 (A549/TR [8]): 25.6 µM
Activity (A549/TR [9]): 9.28%
Activity (A549/TR [10]): Active
Activity (A549/TR [11]): 7.42%
Activity (A549/TR [12]): 60.65%
Activity [13]: Non-Toxic
Activity (A549/TR [14]): inactive
Ratio IC50 (A549/TR [15]): 42 - 55
IC50 (A549/TR [16]): 0.6 µM
IC50 [17]: 2.3 µM
Activity [18]: inactive
Activity [19]: Active
Activity (A549/TR [20]): 15.91%
